Screening results from PubChem.
SMARCA2 activ: SMARCA2 (BRM) function activators, primary screen, cell-based, luminescence, high throughput; MG213 cells, MMTV-luciferase reporter, dexamethasone, overnight; activation, % at 9.1 µM; hit rate 1% among 370,000; in the data active means activation above about 7.8%;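 further: 0% = vehicle wells and 100% = reference activator wells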
DAX1 inh-1: DAX1 (NR0B1) inhibitors on StAR promoter, primary screen, cell-based, luminescence, SF-1 (NR5A1), full-length DAX-1 | HEK293T StAR-luciferase reporter, SF-1/DAX-1 repression relief | hit rate 1.1% among 370,000 | AID 652010, 2013 | inhibition, % at 6.8 µM;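 active means inhibition above the mean over all tested compounds plus 3 SD, cut at about 3.6% in these data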;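 further: 0% = DAX-1 cells with DMSO and 100% = cells lacking DAX-1 with DMSO; higher inhibition means more luminescence from relief of DAX-1 repression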
DAX1 inh-2: DAX1 (NR0B1) inhibitors, primary screen, cell-based, HEK293, Gal4-DAX1, luciferase luminescence; Nuclear receptor subfamily 0 group B member 1 (Homo sapiens), P51843; HEK293 Gal4-DAX1 luciferase reporter; inhibition, % at 6.75 µM; hit rate 0.99% among 340,000; AID 504766, 2011;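 active means inhibition above the mean over all tested compounds plus 3 SD, cut at about 4.2% in these data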;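 further: 0% = DAX1-transfected cells with DMSO and 100% = empty-vector control cells with DMSO; inhibition shows as a rise in luminescence from relieved DAX1 repression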
Target sequence (P51843 207-470 limits assumed): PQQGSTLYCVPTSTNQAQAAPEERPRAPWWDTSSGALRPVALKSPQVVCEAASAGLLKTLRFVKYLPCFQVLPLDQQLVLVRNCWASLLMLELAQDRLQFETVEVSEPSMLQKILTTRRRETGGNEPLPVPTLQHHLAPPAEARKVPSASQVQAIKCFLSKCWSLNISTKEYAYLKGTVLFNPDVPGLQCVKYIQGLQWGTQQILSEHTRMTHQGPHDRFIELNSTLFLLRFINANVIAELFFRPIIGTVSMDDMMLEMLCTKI
NR2E3 ag-1: NR2E3 agonists in two-hybrid cells, primary screen, cell-based, luminescence, CHO-S, Gal4-NCOR/VP16-NR2E3; luciferase; inhibition of corepressor binding, % at 3.98 µM; hit rate 0.35% among 360,000; Photoreceptor-specific nuclear receptor (Homo sapiens), Q9Y5X4;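 active means inhibition above the mean of all tested compounds plus 3 SD, cut at about 70% in these data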;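 further: 0% = DMSO with NR2E3 transfected cells and 100% = cells lacking NR2E3 construct; higher means lower luciferase signal from less NR2E3 corepressor binding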
Target sequence (Q9Y5X4 whole entry, looked up, the tested form may be a part): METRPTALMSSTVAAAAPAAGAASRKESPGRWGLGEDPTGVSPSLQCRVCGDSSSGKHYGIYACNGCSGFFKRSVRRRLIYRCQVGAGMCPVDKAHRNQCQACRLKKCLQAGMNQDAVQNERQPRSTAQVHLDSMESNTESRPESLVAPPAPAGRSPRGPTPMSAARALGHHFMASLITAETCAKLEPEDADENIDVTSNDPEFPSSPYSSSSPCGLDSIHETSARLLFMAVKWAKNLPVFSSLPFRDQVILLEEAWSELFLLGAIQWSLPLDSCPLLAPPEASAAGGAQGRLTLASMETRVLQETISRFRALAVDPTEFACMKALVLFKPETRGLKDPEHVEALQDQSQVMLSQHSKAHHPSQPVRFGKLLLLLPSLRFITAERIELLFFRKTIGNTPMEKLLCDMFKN
NR2E3 ag-2: inhibitors of NR2E3-RetCOR corepressor binding, primary screen, NR2E3 agonist project, biochemical, TR-FRET, GST-NR2E3, biotin-RetCOR | Photoreceptor-specific nuclear receptor (Homo sapiens), Q9Y5X4 | hit rate 0.12% among 320,000 | inhibition of corepressor binding, % at 4.78 µM | 1536-well;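 active means percent inhibition above the cutoff of mean plus 3 SD of all tested compounds, set per screening campaign, cut at about 20% in these data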;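 further: 0% = DMSO wells and 100% = biotin wells as full block of FRET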
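Assay system: NR2E3–RetCOR corepressor complex. Quantity: 1.35 nM GST-NR2E3. Buffer or medium: pH 7.5 Tris-based buffer. Reagent: biotinylated RetCOR corepressor at 7 nM final. Schedule: 5 h at 4 °C. Detection: TR-FRET, emission read at 617 and 671 nm. Replicates: one well per compound, singlicate testing.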
JMJD2C inh: inhibitors of GASC-1 histone demethylase, primary screen, biochemical, fluorescence, DELFIA europium | hit rate 0.069% among 330,000 | Lysine-specific demethylase 4C (Homo sapiens), Q9H3R0 | AID 2099, 2009 | GST-JMJD2C(1-420) H3K9me3 demethylation | inhibition, % at 2.35 µM;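 active means more than half of a compound's replicate wells show inhibition beyond 50%, single wells judged on their own value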;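 further: signal counts dimethyl H3K9 product captured on neutravidin plate; 0% = median of DMSO wells and 100% = 0.3 times that DMSO median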
SMARCA2 act conf: SMARCA2 (BRM) function activators, confirmation, cell-based, luminescence, triplicate; MG213 cells, MMTV-luciferase with dexamethasone, overnight; MG213 cells expressing E1A, Rb sequestered; DMSO wells 0%, reference activator 100%; hit rate 30% among 3,500; shares compounds with SMARCA2 activ; activation, % at 9.1 µM;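 active means activation above its plate's cutoff, the mean activation of tested wells plus 3 SD, cut at about 7.9% in these data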
VP16 Luc act: GAL4-VP16 luciferase reporter activation, counter-screen for SMARCA2 (BRM) activator project, cell-based, pG5luc, luminescence, high throughput. shares compounds with SMARCA2 activ. AID 686939, 2013. activation, % at 9.1 µM. HEK293 GAL4-VP16 pG5luc reporter; scaled: DMSO wells 0%, SAHA wells 100%. hit rate 41% among 3,500;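 active means activation above the solvent-only control well mean plus 3 SD, averaged across control plates, cut at about 5.2% in these data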
An asterisk follows results filed as active; nt = no result given; ! = a repeat was not active. Rows were chosen to be rich in hits. Some 3.2% of all compounds tested hit in one or more screens of this group.

SMILES	SMARCA2 activ	DAX1 inh-1	DAX1 inh-2	NR2E3 ag-1	NR2E3 ag-2	JMJD2C inh	SMARCA2 act conf	VP16 Luc act
COC(=O)[C@]12C[C@H](CC(=O)NCc3ccccc3)C(=O)N(Cc3ccc(Cl)cc3Cl)C1=C[C@H](COCc1ccccc1)O[C@@H]2C	-3	-1	nt	nt	nt	nt	nt	nt
ClC(Cl)(c1nnnn1-c1ccccc1)c1nnnn1-c1ccccc1	24*	0	0	15	0	4	-4	-1
O=C1Nc2ccccc2OC1CC(=O)N1CCN(c2cccc(C(F)(F)F)c2)CC1 (stereo not drawn)	-5	0	0	-1	3	-4	nt	nt
CCN1CCN(Cc2ccc(NC(=O)c3cc(NC(=O)c4cnnc5ccccc45)cc(OC)c3)cc2C(F)(F)F)CC1	14*!	0	0	-5	0	10	8.7*	1
CCOc1ccc(NC(=O)C/C(C)=N/NC(=O)c2cnccn2)cc1	8.9*	1	1	-31	nt	0	3	3
COc1ccc(C)cc1-n1cnnn1	8.1*	0	1	3	1	19	0	2
O=C(Nc1ccccn1)c1ccc2c(c1)OCCO2	11*	4.2*	2	-78	2	-15	6	6.0*
CC(C)n1nnnc1C1c2ccccc2OCC(=O)N1Cc1cccc(C(F)(F)F)c1 (stereo not drawn)	-4	0	nt	nt	nt	nt	nt	nt
N#C/C(=N/Nc1ccccc1F)C(=N)N1CCOCC1	9.4*	1	0	-14	3	13	11*	3
Clc1ccc(-c2nnc(-c3cccnc3)o2)cc1	3	1	3	-39	1	-16	nt	nt
Cc1ccccc1NC(=O)c1onc2c1CCCC2	8.2*	2	3	-94	1	-18	7	8.1*
O=C(C=Cc1ccccc1)CC(c1ccccc1)N1CCOCC1 (stereo not drawn)	8.8*	-2	0	4	nt	nt	7	3
CC(C)c1c(C(=O)Nc2ccccc2)c(-c2ccccc2)c(-c2ccc(F)cc2)n1CC[C@@H](O)C[C@@H](O)CC(=O)O	17*	nt	nt	nt	nt	nt	13*	-1
CC(C)C(=O)Nc1cccc(-c2cnc3ccccc3n2)c1	4	1	0	-129	-3	9	nt	nt
Cc1ccc2nc(SCC(=O)c3ccc(O)cc3O)[nH]c2c1	8.6*	2	3	-186	4	-7	6	10*
CCCc1cc(C(=O)OC)c2ccccc2n1	8.3*	0	1	-19	-1	19	-2	1
O=C(Nc1cccc(C(F)(F)F)c1)OC1CCC12CCC(c1ccccc1)CC2 (stereo not drawn)	1	-1	nt	nt	nt	nt	nt	nt
Cc1cc(N/N=C/c2cccc(Br)c2)nc2ccccc12	12*	1	0	-61	1	-11	4	7.8*
CCCCCN1CCCCC(NC(=O)c2cc(OC)c(OC)c(OC)c2)C1=O (stereo not drawn)	-2	0	nt	nt	nt	nt	nt	nt
O=c1c2[nH]c3cccc(Cl)c3c2ncn1CC1CCCO1 (stereo not drawn)	8.2*	1	3	-15	-2	5	5	3
N#CCCN1CCN(C2=NC(=O)/C(=C\c3cccs3)S2)CC1	8.8*	0	0	7	-4	0	2	-1
COC(=O)[C@H](C(C)C)N(Cc1cn(Cc2ccc(C)cc2)nn1)S(=O)(=O)c1ccccc1Br	-4	-1	nt	nt	nt	nt	nt	nt
COc1cc(/C=N/Nc2ccccn2)ccc1O	9.6*	2	4.3*	-46	2	14	7	10*
Fc1cc(F)c2nc(N3CCCC3)sc2c1	8.4*	2	1	-64	2	-26	4	5
COc1ccc(-n2c(Cc3cccn3C)nnc2SCC(=O)Nc2ccccc2)cc1	-1	-1	1	-16	7	-18	nt	nt
SMILES	SMARCA2 activ	DAX1 inh-1	DAX1 inh-2	NR2E3 ag-1	NR2E3 ag-2	JMJD2C inh	SMARCA2 act conf	VP16 Luc act
COc1ccc(NC(=O)c2ccc3[nH]c(C)c(C)c3c2)cc1	18*	0	0	-50	nt	0	9.5*	4
COc1cc(OC)c(C(=O)O/N=C(\N)c2ccccc2)cc1OC	8.6*	0	1	-19	1	-17	3	2
Cn1c2ccc(Cl)cc2c2nc3ccccc3nc21	9.4*	3	2	-63	1	-12	11*	3
O=C(CSc1ccsc1[N+](=O)[O-])NCc1ccccc1	11*	1	1	-54	0	-30	7	3
C[C@H](O)[C@@H]1C(=O)N2CCc3c([nH]c4c(-c5ccc6c(c5)OCO6)cccc34)[C@@H]2C[C@@H]1N(C)C(=O)Nc1ccccc1	1	1	nt	nt	nt	nt	nt	nt
COc1ccc(C(=O)Nc2cccc(C)c2)cc1	9.6*	4.0*	0	-126	-2	1	13*	8.4*
COc1cc2c(cc1NC(=O)c1ccco1)CCCC2	10*	1	2	-63	0	-4	7.9*	11*
COc1ccc(NC(=O)C2Cc3c(-c4ccc(Cl)cc4)ccnc3O2)cn1 (stereo not drawn)	-7	-1	nt	-45	nt	nt	nt	nt
COc1cc2c3nnc(-c4ccccc4)c-3cn(Cc3ccccc3F)c2cc1OC	9.9*	0	nt	nt	-5	-1	18*	2
CN(C)c1ccc(NC(=O)/C=C/c2ccccc2Cl)cc1	8.2*	2	0	-101	0	2	7	11*
Cc1nc2ccc(NC(=O)Cc3cccc(F)c3)cc2s1	2	1	0	-41	3	5	nt	nt
S=C(NCc1ccccn1)Nc1cccc(Cl)c1	0	0	1	-2	3	0	nt	nt
COc1ccccc1N1CCN(/N=C/c2ccc([N+](=O)[O-])cc2)CC1	1	0	3	-31	nt	6	nt	nt
CCOc1cc(N2CCOCC2)c(OCC)cc1NC(=O)Cn1cnnn1	0	1	0	-21	nt	10	nt	nt
CC1(C)CC(=O)C=C(c2ccc(COC(=O)/C=C/c3ccccc3)cc2)C1=O	-2	-1	0	-2	nt	nt	nt	nt
